Measurements from article PMC3733550 (Biochemical pharmacology, 2011).
pEC50, pIC50: −log10 of the molar value. Like-named read-outs stand apart in the source and are kept apart here. Marks after values point to notes of the source that are not given here.

Experiments:
[1] = system: ABCG2 expression in MDA-MB-231/R cells; experiment: Western blot analysis of ABCG2 protein levels in MDA-MB-231/R cells; assay type: cell-based, human; details: 72 h; A-2 0.5 μM or 1 μM; MX 0.1 μM
MDA-MB-231/V cells = experiment: Growth inhibition by mitoxantrone in parental MDA-MB-231/V cells; assay type: cell-based; details: Homo sapiens, MDA-MB-231, 72 h, read-out: IC50 value of MX in MDA-MB-231/V cells
[2] = system: ABCG2-expressing MDA-MD-231/R cells; experiment: Re-sensitization of MDA-MB-231/R cells to mitoxantrone; assay type: cell-based, human
ABCG2 [3] = target: T1, ABCG2 (Homo sapiens, UniProt Q9UNQ0); details: read-out: EC50 PhA; increasing PhA content in ABCG2 over-expressing MDA-MB-231/R cells; cited from earlier work
T1 sequence (Q9UNQ0 1-655): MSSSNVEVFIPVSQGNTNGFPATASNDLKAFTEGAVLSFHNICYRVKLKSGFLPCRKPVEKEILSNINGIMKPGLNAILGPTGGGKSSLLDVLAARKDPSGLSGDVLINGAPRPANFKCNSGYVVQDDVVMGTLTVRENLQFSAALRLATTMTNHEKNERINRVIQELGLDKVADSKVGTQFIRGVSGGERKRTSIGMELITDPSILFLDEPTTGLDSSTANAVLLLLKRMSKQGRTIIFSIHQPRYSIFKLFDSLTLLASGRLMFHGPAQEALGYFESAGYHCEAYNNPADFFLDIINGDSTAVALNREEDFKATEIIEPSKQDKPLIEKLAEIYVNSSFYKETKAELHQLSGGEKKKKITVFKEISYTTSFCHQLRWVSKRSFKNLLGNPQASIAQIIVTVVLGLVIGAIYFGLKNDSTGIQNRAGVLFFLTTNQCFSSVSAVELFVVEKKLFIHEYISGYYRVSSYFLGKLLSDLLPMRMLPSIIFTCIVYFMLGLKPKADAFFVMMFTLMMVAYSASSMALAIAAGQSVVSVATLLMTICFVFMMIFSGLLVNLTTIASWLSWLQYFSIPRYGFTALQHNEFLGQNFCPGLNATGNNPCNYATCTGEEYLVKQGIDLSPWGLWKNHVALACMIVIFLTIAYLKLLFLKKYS

MDA-MB-231/R = experiment: Cell cytotoxicity by MTT assay on MDA-MB-231/R cells; assay type: cell-based, human; details: % of control cells (1% DMSO)
How it was run: (§1)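 Cells grown in RPMI 1640 with 10% FBS and 1.0 mg/ml geneticin at 37°C, 5% CO2, and used within 10 passages. 10^4 cells/well were seeded for 24 h, then exposed for 72 h to test compound (5 or 10 μM; 1% v/v DMSO final). After a PBS wash, MTT was added (3 h, 37°C), formazan dissolved in DMSO, and A590 read. Viability is % of 1% DMSO controls, mean (SD) of three independent determinations.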

ABCG2 [4] = target: T1, ABCG2; experiment: ABCG2 ATPase assay; assay type: biochemical
ABCG2 [5] = target: T1, ABCG2; experiment: Photoaffinity labeling of ABCG2 with [125I]-IAAP in MCF-7 FLV1000 membranes; assay type: binding; details: test compound 5 μM
MDA-MB-231/V = experiment: Cell cytotoxicity by MTT assay on MDA-MB-231/V cells; assay type: cell-based, human; details: % of control cells (1% DMSO)
How it was run: as §1

## O=C1c2c(O)ccc(O)c2C(=O)c2c(NCCNCCO)ccc(NCCNCCO)c21 [Mitoxantrone]
[1]
  Effect on ABCG2 protein levels in R cells: no effect
MDA-MB-231/V cells
  pIC50: 7.15
[2]; Homo sapiens, MDA-MB-231, 72 h, read-out: IC50 of mitoxantrone
  pIC50: 6.04

## COc1ccc2c3c([nH]c2c1)[C@H](C=C(C)C)N1C(=O)[C@@H]2CCCN2C(=O)[C@@H]1C3 [FTC, fumitremorgin C]
ABCG2 [3]
  pEC50: 5.89
[2]; MX + test compound 0.05 μM, IC50 of MX R cells + test compound / IC50 of MX V cells
  Resistance index: 7.4

## O=C1/C(=C/c2ccccc2)Oc2ccccc21 [UA-1]
MDA-MB-231/R; 5 μM
  % Viability MDA-MB-231/R 5 μM: 68 (10) ^d %
MDA-MB-231/R; 10 μM
  % Viability MDA-MB-231/R 10 μM: 60 (8) ^c %
ABCG2 [4]
  ATPase activity (fold stimulation): 2.8 fold
  pEC50: 6.72
ABCG2 [5]
  Effect on photolabelling of ABCG2 by [125I]-IAAP (in words): minimal changes
MDA-MB-231/V; 5 μM
  % Viability MDA-MB-231/V 5 μM: 98 (9) ^d %
MDA-MB-231/V; 10 μM
  % Viability MDA-MB-231/V 10 μM: 103 (7) ^c %
